From ChEMBL document CHEMBL2069258, “Novel phosphoramidate prodrugs of N-acetyl-(D)-glucosamine with antidegenerative activity on bovine and human cartilage explants” (J Med Chem, 2012)

Legend:
[1] = system: Cartilage tissue; experiment: Antidegenerative activity against bovine cartilage explant assessed as inhibition of IL1-induced of GAG release at 0.1 mM for 1 day before IL-1 treatment measured after 6 days by colorimetric analysis relative to control; type: functional; details: Bos taurus
Outline: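 Articular cartilage explants from different cows, equilibrated 24 h, then cultured one day in DMEM + hydrolyzed lactalbumin + 50 μg/mL vitamin C + penicillin/streptomycin + ITS with or without compound (0.1 mM). GAG release then induced with 10 ng IL-1 and continued six days, medium changed every two days. Medium GAG measured by Blyscan colorimetric assay. GAG fold-increase versus minus-IL-1 control. Percent reduction relative to IL-1-only fold. Triplicates per experiment, mean of n experiments.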

[2] = Cytotoxicity against bovine articular chondrocytes assessed as cell viability at 0.1 mM by MTT assay relative to control; parameters: species or system Bos taurus; details: cattle, read-out: Activity
Outline: (§1)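 Chondrocyte monolayers tested in parallel with the explant work. Viability measured by MTT and expressed as percent of untreated cells (no compound = 100%). Mean and SE over n experiments, each in triplicate.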

[3] = Cytotoxicity against human articular chondrocytes assessed as metabolic activity at 10 uM by WST-1 assay; details: read-out: Activity
[4] = Antidegenerative activity against human cartilage explant assessed as inhibition of IL1-induced of GAG release at 10 uM for 1 day before IL-1 treatment measured after 6 days by colorimetric analysis relative to control; type: functional; details: Cartilage tissue
Outline: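 Human cartilage explants, equilibrated 24 h, then cultured one day in DMEM + hydrolyzed lactalbumin + 50 μg/mL vitamin C + penicillin/streptomycin + ITS with compound. 10 ng IL-1 then added and culture continued six days, medium replaced every two days. Medium GAG measured by Blyscan colorimetric assay. Percent reduction = (mean control − mean sample release)/control × 100, against a 0.25% DMSO + IL-1 control.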

[5] = system: Cartilage tissue; experiment: Antidegenerative activity against bovine cartilage explant assessed as inhibition of IL1-induced of GAG release at 10 mM for 1 day before IL-1 treatment measured after 6 days by colorimetric analysis relative to control; type: functional; details: Bos taurus
Outline: (§2)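 Articular cartilage explants from different cows, equilibrated 24 h, then cultured 1 day in DMEM with hydrolyzed lactalbumin, 50 μg/mL vitamin C, penicillin/streptomycin and ITS, with or without compound. IL-1 10 ng added; medium changed every two days; harvested 6 days later. GAG in medium by Blyscan colorimetric assay. Fold increase over minus-IL-1 control used to derive % reduction versus IL-1-only fold. Triplicate per experiment; mean and SE over n cows.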

[6] = system: Cartilage tissue; experiment: Antidegenerative activity against bovine cartilage explant assessed as inhibition of IL1-induced of GAG release at 1 mM for 1 day before IL-1 treatment measured after 6 days by colorimetric analysis relative to control; type: functional; details: Bos taurus; outline: as §2
[7] = Cytotoxicity against bovine articular chondrocytes assessed as cell viability at 10 mM by MTT assay relative to control; parameters: species or system Bos taurus; details: cattle, read-out: Activity; outline: as §1
[8] = Cytotoxicity against bovine articular chondrocytes assessed as cell viability at 1 mM by MTT assay relative to control; parameters: species or system Bos taurus; details: cattle, read-out: Activity
Outline: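 Chondrocyte monolayer cultures exposed to compound in parallel with the explant experiments. Viability read by MTT, as percent of untreated control cells (100%). Mean of n experiments from different cows, each run in triplicate.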

[9] = Stability of compound in guinea pig serum assessed as hydrolysis after 17 hrs by NMR analysis; type: ADME, cell-free, Cavia porcellus
Outline: (§3)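 Prodrug disappearance followed by NMR in guinea pig or human serum at 37 °C, pH 7.0. Half-life taken from the apparent first-order rate constant, by linear regression of pseudo-first-order plots of prodrug concentration versus time.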

[10] = system: Serum; experiment: Stability of compound in human serum assessed as hydrolysis after 17 hrs by NMR analysis; type: ADME, cell-free; outline: as §3
[11] = Cytotoxicity against human articular chondrocytes assessed as metabolic activity at 250 uM by WST-1 assay; details: read-out: Activity
Outline: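 Metabolic activity measured by WST-1 in parallel with the human explant assay and reported as a percentage.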

[12] = Antidegenerative activity against human cartilage explant assessed as inhibition of IL1-induced of GAG release at 250 uM for 1 day before IL-1 treatment measured after 6 days by colorimetric analysis relative to control; type: functional; details: Cartilage tissue
Outline: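 Human explants: 24 h equilibration, 1 day preincubation with compound in DMEM/lactalbumin/vitamin C/ITS medium, then IL-1 10 ng for 6 days with medium renewed every two days. Compounds dissolved in DMSO, with a 0.25% DMSO control. GAG released measured colorimetrically (Blyscan). % reduction = (mean control release − mean sample release)/control release × 100.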

| SMILES | inhibition at 100 µM [1] | viability at 100 µM [2] | viability at 10 µM [3] | inhibition at 10 µM [4] | also measured |
| --- | --- | --- | --- | --- | --- |
| CCOC(=O)[C@@H](NP(=O)(Oc1ccc(OC)cc1)O[C@H]1[C@H](O)[C@@H](CO)O[C@H](OC)[C@@H]1NC(C)=O)C(C)C (stereo partly specified) | -52.5% | 85% |  |  |  |
| CCCCOC(=O)[C@@H]1CCCN1P(=O)(Oc1ccc(OC)cc1)O[C@H]1[C@H](O)[C@@H](CO)O[C@H](O)[C@@H]1NC(C)=O (stereo partly specified) |  |  | 87.1% | 30.4% |  |
| CC(=O)N[C@@H]1[C@@H](O)[C@H](O)[C@@H](CO)O[C@H]1O [N-ACETYLGLUCOSAMINE] | 5.4% | 107% |  |  | inhibition at 10000 µM [5]: 9.3%; inhibition at 1000 µM [6]: -1%; viability at 10000 µM [7]: 61%; viability at 1000 µM [8]: 70% |
| COc1ccc(OP(=O)(O[C@H]2[C@H](O)[C@@H](CO)O[C@H](O)[C@@H]2NC(C)=O)N2CCC[C@H]2C(=O)OC2CCCCC2)cc1 (stereo partly specified) | -9.6% |  |  |  |  |
| COC(=O)[C@@H](NP(=O)(Oc1ccc(OC)cc1)O[C@H]1[C@H](O)[C@@H](CO)O[C@H](O)[C@@H]1NC(C)=O)C(C)C (stereo partly specified) | -4.4% | 96% |  |  |  |
| COc1ccc(OP(=O)(O[C@H]2[C@H](O)[C@@H](CO)O[C@H](O)[C@@H]2NC(C)=O)N2CCC[C@H]2C(=O)OCc2ccccc2)cc1 (stereo partly specified) |  |  | 115% | 28.8% |  |
| CCC[C@H](NP(=O)(Oc1ccc(OC)cc1)O[C@H]1[C@H](O)[C@@H](CO)O[C@H](O)[C@@H]1NC(C)=O)C(=O)OCC (stereo partly specified) | 11.8% | 93% |  |  |  |
| COc1ccc(OP(=O)(N[C@@H](C)C(=O)OCc2ccccc2)O[C@H]2[C@H](O)[C@@H](CO)O[C@H](OC)[C@@H]2NC(C)=O)cc1 (stereo partly specified) | -19% | 78% |  |  |  |
| CCOC(=O)[C@@H]1CCCN1P(=O)(Oc1ccc(OC)cc1)O[C@H]1[C@H](O)[C@@H](CO)O[C@H](OC)[C@@H]1NC(C)=O (stereo partly specified) | -53.7% | 62% |  |  |  |
| CCOC(=O)CN(C)P(=O)(Oc1ccc(OC)cc1)O[C@H]1[C@H](O)[C@@H](CO)O[C@H](O)[C@@H]1NC(C)=O (stereo partly specified) | -24.9% | 32% |  |  | viability at 1000 µM [8]: 80% |
| CCOC(=O)[C@@H]1CCCN1P(=O)(Oc1ccc(OC)cc1)O[C@H]1[C@H](O)[C@@H](CO)O[C@H](O)[C@@H]1NC(C)=O (stereo partly specified) |  |  | 66.4% | 38% |  |
| CCOC(=O)[C@@H]1CCCN1P(=O)(Oc1ccc(OC)cc1)O[C@H]1[C@H](O)[C@@H](NC(C)=O)[C@H](O)O[C@@H]1CO (stereo partly specified) |  |  | 107% | 17.4% |  |
| CCOC(=O)CN(C)P(=O)(Oc1ccc(OC)cc1)O[C@H]1[C@H](O)[C@@H](CO)O[C@H](OC)[C@@H]1NC(C)=O (stereo partly specified) | -23.2% | 100% |  |  |  |
| COc1ccc(OP(=O)(O[C@H]2[C@H](O)[C@@H](CO)O[C@H](O)[C@@H]2NC(C)=O)N2CCC[C@H]2C(=O)OC(C)(C)C)cc1 (stereo partly specified) | -8% | 91% |  |  | viability at 1000 µM [8]: 5%; Stability [9]: Stable; Stability [10]: Stable |
| COc1ccc(OP(=O)(N[C@H](C(=O)OCc2ccccc2)C(C)C)O[C@H]2[C@H](O)[C@@H](CO)O[C@H](OC)[C@@H]2NC(C)=O)cc1 (stereo partly specified) | 9.4% | 99% |  |  |  |
| N[C@H]1C(O)O[C@H](CO)[C@@H](O)[C@@H]1O (stereo partly specified) [GLUCOSAMINE] | 0.8% | 106% | 107% | 10.3% | viability at 250 µM [11]: 85.3%; inhibition at 10000 µM [5]: 19%; inhibition at 1000 µM [6]: 3.4%; viability at 10000 µM [7]: 56%; viability at 1000 µM [8]: 88%; inhibition at 250 µM [12]: 14.1% |
| COc1ccc(OP(=O)(O[C@H]2[C@H](O)[C@@H](CO)O[C@H](O)[C@@H]2NC(C)=O)N2CCC[C@H]2C(=O)OC(C)C)cc1 (stereo partly specified) | 17.5% | 90% | 79.4% | 24.4% |  |
| CCC(C)OC(=O)[C@@H]1CCCN1P(=O)(Oc1ccc(OC)cc1)O[C@H]1[C@H](O)[C@@H](CO)O[C@H](O)[C@@H]1NC(C)=O (stereo partly specified) | -4.4% | 96% | 53.9% | 27.1% | viability at 1000 µM [8]: 7% |
